Results on 1 compound are retold here after ChEMBL document CHEMBL3526151, “Reversible disulfide formation of the glutamate carboxypeptidase II inhibitor E2072 results in prolonged systemic exposures in vivo” (Drug Metab Dispos, 2012).

Molecules are shown by their SMILES.

Series [1] in a line: Tmax in Sprague-Dawley rat at 10 mg/kg, po administered via gavage measured under fed conditions by LC-MS/MS analysis. In kind it is ADME, organism-based. Details: dose 10 mg/kg, route oral. The conditions noted are these: in vivo. The procedure, abridged:
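Nonfasted male Sprague-Dawley rats gavaged once at 10 mg/kg in 50 mM HEPES-buffered saline pH 7.4. Blood into heparin/NEM tubes at 0, 0.25, 0.5, 1, 2, 4, 6, 8 and 24 h. Plasma analysed by LC-MS/MS; Tmax taken as the observed value.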

The nature of series [2]: AUC(0 to infinity) in Sprague-Dawley rat at 10 mg/kg, po administered via gavage measured under fed conditions by LC-MS/MS analysis. The format is ADME, organism-based. More on the design: time infinity, dose 10 mg/kg, route oral. The note with it: plasma. The method in brief:
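Nonfasted male Sprague-Dawley rats given a single 10 mg/kg oral dose in 50 mM HEPES buffered saline, pH 7.4. Plasma collected 0.25–24 h into heparin/NEM tubes and assayed by LC-MS/MS. Noncompartmental parameters derived, including Cl/F and Vd/F. Mean ± S.D., n = 6–9.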

Series [3] can be described thus: Tmax in cynomolgus monkey at 5 mg/kg, po by LC-MS/MS analysis. The format is ADME, organism-based, Macaca fascicularis. Details: dose 5 mg/kg, route oral. The note with it: in vivo. The procedure, abridged: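 Cynomolgus monkeys (n=3) dosed at 5 mg/kg nominal, TCEP-treated 50 mM HEPES solution, either as i.v. bolus (cephalic or saphenous vein) or orally. Arterial cannula blood into heparin/NEM tubes for up to 9 days. Plasma parent and homodisulfide measured by LC-MS/MS; Tmax observed.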

Series [4] can be described thus: Cmax in Sprague-Dawley rat kidney at 10 mg/kg/day, po administered for 5 days measured per gm of tissue by LC-MS/MS analysis. In kind it is ADME, organism-based. Details: dose 10 mg/kg/day, route oral. The method in brief: (§1)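 Male Sprague-Dawley rats were dosed orally with 10 mg/kg/day, either once or daily for 5 days; n = 4 per group. Blood was taken by cardiac puncture and liver, kidney, brain and sciatic nerve were collected at 0–8 h post-dose. Tissues were homogenized in PBS containing NEM at equal volume per gram. NEM-derivatized analyte was extracted with methanol and quantified by LC-MS/MS (1–5000 ng/ml). Cmax is the observed value.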

Series [5] can be described thus: Primary phase half life in Sprague-Dawley rat at 10 mg/kg, iv by LC-MS/MS analysis. Details: dose 10 mg/kg, route intravenous. The format is ADME, organism-based. The conditions noted are these: in vivo, read-out: alphat1/2 (converted).
Series [6] in a line: Phase 1 metabolic stability in monkey liver microsomes assessed as compound remaining at 10 uM measured for 1 hr by LC-MS/MS analysis. The format is ADME, Macaca mulatta. The conditions noted are these: rhesus monkey, read-out: Stability. The method in brief: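 Liver microsomes (0.5 mg/ml) were incubated with 10 µM compound (final) in 100 mM potassium phosphate, pH 7.4. An NADPH-regenerating system was present: 1.3 mM NADPH, 3.3 mM glucose 6-phosphate, 3.3 mM MgCl2, 0.4 U/ml G6PDH and 50 µM sodium citrate. Runs were in duplicate, with samples taken up to 1 h and quenched with acetonitrile containing internal standard. Loss of compound was followed by LC-MS/MS.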
In general terms: Liver microsomes are a subcellular fraction often used to study metabolism.

Series [7] is described as follows: Phase 2 metabolic stability in human liver microsomes assessed as compound remaining at 10 uM measured for 1 hr by LC-MS/MS analysis. The note with it: read-out: Stability. The format is ADME. The procedure, abridged: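 For glucuronidation, compound was preincubated at 37°C in 50 mM Tris-HCl, pH 7.5, with 0.5 mg/ml liver microsomes, 8 mM MgCl2 and 25 µg/ml alamethicin. Reactions were started in duplicate with 2 mM UDPGA (final). Samples were taken up to 1 h, quenched with acetonitrile containing internal standard, and compound disappearance was measured by LC-MS/MS.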

The nature of series [8]: Phase 1 metabolic stability in monkey liver microsomes assessed as compound remaining at 10 uM measured for 1 hr by LC-MS/MS analysis in absence of cofactors. The format is ADME, Macaca mulatta. The conditions noted are these: rhesus monkey, read-out: Stability. The method in brief: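 Cofactor-free controls were run for each microsomal incubation: 0.5 mg/ml liver microsomes with 10 µM compound, omitting cofactors, so that cofactor-independent degradation could be measured. Samples were taken up to 1 h, quenched with acetonitrile containing internal standard, and the percent remaining was determined by LC-MS/MS.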

A short description of series [9]: Metabolic stability in Sprague-Dawley rat plasma assessed as compound remaining at 10 uM after 1 hr by LC-MS/MS analysis. The conditions noted are these: read-out: Stability. In kind it is ADME, cell-free. The method in brief: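 Compound at 5 and 10 µM was incubated at 37°C in Sprague-Dawley rat or cynomolgus monkey plasma. Aliquots taken at 0, 30 and 60 min were quenched with acetonitrile and analyzed by LC-MS/MS. Percent remaining = analyte/internal-standard area ratio at time t divided by that at time 0.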

The nature of series [10]: Cmax in Sprague-Dawley rat brain at 10 mg/kg/day, po administered for 5 days measured per gm of tissue by LC-MS/MS analysis. In kind it is ADME, organism-based. More on the design: dose 10 mg/kg/day, route oral. The method in brief:
as §1

The next series relates to Rattus norvegicus. Nature of the series: Analgesic activity in Sprague-Dawley rat chronic constriction injury model assessed as change in paw withdrawal latency at 10 mg/kg/day, po (reference value: -3.11 +/-0.34 s). The format is functional.
Series [11] can be described thus: Protein binding in cynomolgus monkey serum at 10 uM after 1 hr by LC-MS/MS analysis. The format is ADME, Macaca fascicularis. The note with it: read-out: PB (converted). The method in brief:
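Serum from the named species spiked to 10 μM and held 1 h at 37°C, then ultrafiltered through a 5000 Da cutoff device (45 min, 37°C, 1800g). Filtrate and unfiltered serum extracted and measured by LC-MS/MS; % bound = 100 − (Cu/Cs × 100).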

Series [12] is described as follows: Cmax in Sprague-Dawley rat at 1 mg/kg, po administered via gavage measured under fasted conditions by LC-MS/MS analysis. More on the design: dose 1 mg/kg, route oral. The note with it: in vivo. In kind it is ADME, organism-based. The method in brief:
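Fasted male Sprague-Dawley rats (280–330 g) received 0.1, 1, 10 or 30 mg/kg by oral gavage in 50 mM HEPES buffered saline, pH 7.4. Blood drawn at 0.25–24 h into heparin/NEM tubes; plasma analyzed by LC-MS/MS. Cmax taken as observed. AUC by linear trapezoidal rule with extrapolation by λz. Cl/F and Vd/F reported. Mean ± S.D., n = 4–9.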

A short description of series [13]: AUC(0 to last) in Sprague-Dawley rat at 10 mg/kg, iv administered as bolus injection measured under fasted conditions by LC-MS/MS analysis. The format is ADME, organism-based. More on the design: time 0 - last, dose 10 mg/kg, route intravenous. The conditions noted are these: plasma. The method in brief:
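Male Sprague-Dawley rats (280–330 g), jugular vein cannulated, fasted overnight until 4 h post-dose. Single tail-vein bolus of 0.1, 1, 10 or 30 mg/kg in 50 mM HEPES buffered saline, pH 7.4. Blood drawn 0–24 h into heparin tubes containing NEM. Plasma quantified by LC-MS/MS after NEM derivatization. Noncompartmental analysis: AUClast by linear trapezoidal rule, Cl = dose/AUC0-∞. Mean ± S.D., n = 4–9.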

A short description of series [14]: Volume of distribution in Sprague-Dawley rat at 10 mg/kg, iv administered as bolus injection measured under fasted conditions by LC-MS/MS analysis. In kind it is ADME, organism-based. Details: dose 10 mg/kg, route intravenous. The note with it: in vivo. The procedure, abridged:
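Jugular-cannulated male Sprague-Dawley rats, 280–330 g, fasted overnight to 4 h post-dose. Single dose in 50 mM HEPES-buffered saline pH 7.4, by oral gavage or as tail-vein i.v. bolus. Blood into heparin/NEM tubes at 0–24 h. Plasma measured by LC-MS/MS; noncompartmental analysis; Tmax observed; Vd = dose/(AUCinf·λz).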

A short description of series [15]: Half life in Sprague-Dawley rat at 0.1 mg/kg, po administered via gavage measured under fasted conditions by LC-MS/MS analysis. The note with it: in vivo. In kind it is ADME, organism-based. More on the design: dose 0.1 mg/kg, route oral.
Series [16] in a line: Oral bioavailability in Sprague-Dawley rat at 1 mg/kg administered via gavage measured under fasted conditions by LC-MS/MS analysis. In kind it is ADME, organism-based. The note with it: in vivo.
Series [17] is described as follows: Oral bioavailability in Sprague-Dawley rat at 30 mg/kg administered via gavage measured under fasted conditions by LC-MS/MS analysis. In kind it is ADME, organism-based. The note with it: in vivo.

As a reminder, the Tmax is the time from dosing to the highest level. What is called AUC(0-inf) is total exposure, with the tail of the curve extrapolated. The term Cmax denotes the peak of the concentration-time curve. A word on the AUC(0-t): it is exposure summed from dosing to a finite time, without extrapolation to infinity. The term Vd denotes the apparent volume that relates the amount in the body to the concentration in plasma or blood. What is called bioavailability is dose-corrected exposure relative to a reference, in per cent. Turning to `O=C(O)c1cccc(-c2cccc(CCS)c2C(=O)O)c1`, the results for the time to peak (Tmax) in series [1] and in series [3] were 17.4 min and 25.2 min, respectively. Besides, the total exposure AUC(0-inf) in series [2] came to 37100 ng·h/mL. Also, the Cmax was 388 ng/g in [4], 32.4 ng/g in series [10] and 1100 ng/mL in [12]. Further, the half-life in series [5] is 52.2 min; in series [15], 560 min. Further, the remaining at 1 h, 10 µM in [6] is over 90%; in series [7] it was over 90%; in series [8], over 90%; in [9], 64.5%. The Time with Rattus norvegicus is listed as -0.55 s. Further, the fraction unbound at 1 h, 10 µM in [11] was 0.101. In addition, in series [13], the AUC(0-t) was 90200 ng·h/mL. Besides, the volume of distribution (Vd) in [14] was 1.43 L/kg. Moreover, the bioavailability was 23.7% in series [16] and 37.5% in series [17].
